The test system of data set [1] is Trypanosoma brucei rhodesiense. Put plainly: Antiparasitic activity against Trypanosoma brucei rhodesiense. It counts as functional, organism-based.
Data set [2] concerns HEK293. The experiment in a line: Activation of Nrf2-ARE pathway in HEK293 cells transfected with firefly luciferase reporter assessed as fold increase in Nrf2 activity at 32 uM incubated for 24 hrs by ARE luciferase reporter gene based microplate reader assay. The following applies: Homo sapiens, filed as activator. It counts as cell-based. In a few lines: (§1)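 HEK293 cells stably carrying an ARE-driven firefly luciferase reporter, grown in DMEM with 10% FBS at 37 °C and 5% CO2, seeded 10,000/well and left overnight. Half-log serial dilutions from 32 μM were added, with tBHQ (10 μM) as positive control and 0.5% DMSO as vehicle. Luminescence was read with BriteLite reagent after 24 h and expressed as fold activity; n = 3.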
(A reporter such as luciferase makes a cellular process visible.)

The subject of data set [3] is RAW264.7. Put plainly: Anti-inflammatory activity in LPS induced mouse RAW264.7 cells assessed as fold increase in Nqo1 transcript level at 32 uM preincubated for 1 hr followed by LPS stimulation and measured after 12 hrs by TaqMan analysis. It counts as functional. The following applies: time 13 hrs. In a few lines:
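RAW264.7 cells seeded 175,000/well, given fresh medium, pretreated 1 h with half-log dilutions from 32 μM (0.5% DMSO vehicle), then stimulated with LPS 1 μg/mL for 12 h. Unstimulated wells were run alongside. RNA was extracted and reverse transcribed with oligo(dT), then measured by TaqMan qPCR for Nqo1 and iNos with actin as the endogenous control. Mean ± SD, n = 3, two-tailed unpaired t-test against DMSO + LPS.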
Background: In qPCR the cycle at which signal appears reflects the starting amount.

Data set [4] relates to RAW264.7. Put plainly: Anti-inflammatory activity in LPS induced mouse RAW264.7 cells assessed as reduction in NO production at 32 uM preincubated for 1 hr followed by LPS stimulation and measured after 24 hrs by Griess reagent based plate reader assay. The conditions noted are these: time 25.0 hrs. It counts as functional, cell-based. The procedure, abridged:
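RAW264.7 cells seeded 20,000/well, pretreated 1 h with half-log dilutions from 32 μM (0.5% DMSO vehicle), then stimulated with LPS 1 μg/mL. Unstimulated controls were included. After 24 h the supernatant was mixed with Griess reagent and absorbance read at 540 nm. NO was calculated from a nitrite standard curve. Mean ± SD, n = 3, t-test against DMSO + LPS.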
Background: Nitrite, measured by Griess reagent, commonly stands in for NO production.

Data set [5] concerns HEK293. Put plainly: Cytotoxicity against HEK293 ARE-luc cells at 1 to 32 uM incubated for 24 hrs by MTT assay. It counts as toxicity, cell-based. The conditions noted are these: human, hek293, 24 h, dose 1-32 µM. In a few lines: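 HEK293 ARE-luc cells seeded 10,000/well and left overnight, then treated with half-log dilutions from 32 μM, tBHQ 10 μM, or 0.5% DMSO for 24 h. Viability was read by MTT; mean ± SD, n = 3.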

Data set [6] deals with HEK293. The experiment in a line: Activation of Nrf2-ARE pathway in HEK293 cells transfected with firefly luciferase reporter assessed as fold increase in Nrf2 activity at 10 uM incubated for 24 hrs by ARE luciferase reporter gene based microplate reader assay. It counts as cell-based. The following applies: Homo sapiens, filed as activator. In a few lines: as §1
Data set [7] deals with RAW264.7. Put plainly: Cytotoxicity against mouse RAW264.7 cells at 32 uM incubated for 24 hrs by MTT assay. It counts as toxicity, cell-based. The following applies: raw264.7, 24 h. The procedure, abridged:
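RAW264.7 cells seeded 20,000/well and treated for 24 h with half-log dilutions from 32 μM together with LPS 1 μg/mL (0.5% DMSO vehicle). Viability was read by MTT in parallel with the NO assay; mean ± SD, n = 3.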

For a further data set, the system named is HCT-116. The experiment in a line: Antiproliferative activity against human HCT-116 cells assessed as cell viability at 32 uM incubated for 48 hrs by MTT assay. The following applies: HCT-116, 48 h.
Another data set concerns KB. The experiment in a line: Antiproliferative activity against human KB cells. It counts as functional, cell-based.
A further data set has as its system LoVo. Put plainly: Antiproliferative activity against human LoVo cells. It counts as functional, cell-based.

Consider four compounds from ChEMBL document CHEMBL6127074, “Isolation and Characterization of the Cyanobacterial Macrolide Glycoside Moorenaside, an Anti-Inflammatory Analogue of Aurisides Targeting the Keap1/Nrf2 Pathway” (J Nat Prod, 2024).

Activity calls are given as the source filed them. The rule behind the calls is not given here.

The term IC50 denotes the midpoint of a concentration-inhibition curve. For orientation: viability means a per cent measure of how many cells are alive, often set against a control.

In data set [1], `CCCCC/C=C/C=C/[C@H]1OC(=O)C[C@@H]2O[C@H](C[C@H](O)C[C@H](C)C[C@@H](O)C1(C)C)C[C@H](O[C@@H]1OC[C@@H](OC)[C@H](O)[C@H]1O)C2(C)C` gave an IC50 of 11 µM. That is a double-digit micromolar value.

Turning to `CO[C@@H]1[C@@H](O)[C@@H](OC)[C@H](O[C@@H]2C[C@H]3O[C@@](O)(C2)[C@H](C)C(=O)O[C@@H](/C=C/C=C/Br)C/C(C)=C/C(=O)C3(C)C)O[C@H]1C`, the fold change (FC) is 7.7 in the data set on HEK293 [2], 5 in the data set on RAW264.7 [3] and 2.5 in the data set with HEK293 [6]. The outcome in the data set with RAW264.7 [4] was Active. Further, the Activity result in the data set with HEK293 [5] and in the data set on RAW264.7 [7] was “Non-Toxic” in each case. Further, the viability at 32 µM in the data set on HCT-116 was found to be 55%.

Consider `CO[C@@H]1[C@@H](OC)[C@@H](O)[C@H](O[C@H]2C[C@@]3(O)CC(=O)O[C@@](C)(CC/C=C/C=C/Br)C[C@H](O)[C@@H](C)CC[C@H](O3)[C@@H]2C)O[C@H]1C`, for which the IC50 in the data set on KB came out at 4.3 µM; in the data set with LoVo, 15 µM.

In turn, `C=CCCC/C=C/C=C/[C@H]1OC(=O)C[C@@H]2O[C@H](C[C@H](O)C[C@H](C)C[C@@H](O)C1(C)C)C[C@H](O[C@@H]1OC[C@@H](OC)[C@H](O)[C@H]1O)C2(C)C` gave a 50% inhibitory concentration (IC50) in [1] of 11 µM.
